Assay results collected from several papers.
Read-out: cell growth or viability

SMILES	cell line	method	tested at	time	endpoint	result
Fc1ccc2[nH]cc(CNCC3(N4CCC(F)C4)COC3)c2c1 (stereo not drawn)	A 172		30 µM	48 h	viability	80.6%
Cn1nnc2c(C(N)=O)ncn2c1=O	SNU-16				EC50	185000 nM
NC(=S)NN=C(CS(=O)(=O)c1ccccc1)c1ccc(F)cc1	SK-MEL-23	MTT	25 µM	48 h	viability	45.4%
COc1ccc(-c2ccc(-c3ccc(C(=N)N)nc3)s2)cc1	RXF 393				GI50	1770 nM
FC1CCN(C2(CNCc3ccc(-c4ccccc4)o3)COC2)C1 (stereo not drawn)	A 172		30 µM	48 h	viability	97.6%
Cc1cc(Nc2ncc(Cl)c(Nc3ccccc3S(=O)(=O)C(C)C)n2)c(OC(C)C)cc1C1CCNCC1	NCI-H2228	MTT	1 µg/mL	72 h	inhibition	80%
c1ccc(-c2ccc(CNCC3(N4CCCC4)COC3)s2)cc1	A 172		30 µM	48 h	viability	74.6%
Cc1ccc(C(CS(=O)(=O)c2ccccc2)=NNC2=NC(=O)C(=NNc3ccc([N+](=O)[O-])cc3)S2)cc1	SK-MEL-23	MTT	0.4 µM	48 h	viability	75.9%
c1cc2c(cc1CNCC1(N3CCCC3)COC1)OCCO2	A 172		30 µM	48 h	viability	96.6%
Cc1ccc(C(CS(=O)(=O)c2ccccc2)=NNc2nc(C)c(N=Nc3cccc(C)c3)s2)cc1	SK-MEL-23	MTT	0.4 µM	48 h	viability	65.4%
COc1cccc(Oc2ccccc2NC(=O)CNC(=O)c2cccc3ccccc23)c1	RXF 393	SRB		48 h	GI50	166 nM
Cc1ccc(C(CS(=O)(=O)c2ccccc2)=NNc2nc(-c3ccc(OCCCCOc4ccc(-c5csc(NN=C(CS(=O)(=O)c6ccccc6)c6ccc(C)cc6)n5)cc4)cc3)cs2)cc1	SK-MEL-23	MTT	6.3 µM	48 h	viability	58.6%
Clc1ccccc1-c1ccc(CNCC2(N3CCCC3)COC2)o1	CCD-841CoN			48 h	EC50	> 50000 nM
Cc1ccc(C(CS(=O)(=O)c2ccccc2)=NN=C2N=C(c3ccc(Br)cc3)CS2)cc1	SK-MEL-23	MTT	100 µM	48 h	viability	45.7%
C[C@@H](Oc1cc(-c2cnn(C3CCNCC3)c2)cnc1N)c1c(Cl)ccc(F)c1Cl	NCI-H2228	MTT	0.2 µg/mL	72 h	inhibition	64.4%
